In ChEMBL document CHEMBL3763088, “Design, synthesis, and biological evaluation of water-soluble amino acid prodrug conjugates derived from combretastatin, dihydronaphthalene, and benzosuberene-based parent vascular disrupting agents” (Bioorg Med Chem, 2016):

Legend:
[1] = Cytotoxicity against human SKOV3 cells assessed as growth inhibition after 48 hrs by SRB assay; format: functional, SK-OV-3; conditions: Homo sapiens, SK-OV-3, 48 h
How it was run: (§1)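 Cells kept at 37 °C, 5% CO2, up to passage 15. Plated at 7500 cells/well in DMEM with 5% FBS and 1% gentamycin, grown 24 h, then given 10-fold serial dilutions for 48 h. Fixed with 10% TCA (final), SRB-stained, read at 540 nm, normalized at 630 nm. GI50 is the concentration halving net protein staining versus controls, taken from optical density data.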

NCI-H460 = assay: Cytotoxicity against human NCI-H460 cells assessed as growth inhibition after 48 hrs by SRB assay; format: functional; how it was run: as §1
[2] = Cytotoxicity against human DU145 cells assessed as growth inhibition after 48 hrs by SRB assay; format: functional, DU-145; how it was run: as §1
Leucine aminopeptidase [3] = target: T1, Leucine aminopeptidase (Sus scrofa, UniProt Q29571); assay: Drug level assessed as porcine leucine aminopeptidase-mediated compound formation treated with (Z)-N,N''-(3-Methoxy-6-(3,4,5-trimethoxystyryl)-1,2-phenylene)bis(2-aminoacetamide) after 25 hrs using 1.5 units of enzyme by HPLC analysis; format: ADME; conditions: pig
T1 sequence (Q29571 whole entry): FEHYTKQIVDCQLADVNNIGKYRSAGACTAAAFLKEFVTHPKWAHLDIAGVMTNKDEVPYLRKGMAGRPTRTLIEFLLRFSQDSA
How it was run: (§2)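 Porcine kidney microsomal LAP; units defined with 24 mM L-leucine p-nitroanilide in 50 mM sodium phosphate pH 7.2 at 37 °C. Enzyme preincubated in the same buffer at 37 °C, then substrate added. Aliquots were quenched with acetonitrile on ice, centrifuged and run on C18 HPLC (acetonitrile/water, 0.05% TFA, 1.0 mL/min, 22 °C, diode-array UV). Cleavage % from the parent/prodrug peak-area ratio; amounts from calibration curves.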

Leucine aminopeptidase [4] = target: T1, Leucine aminopeptidase; assay: Drug level assessed as porcine leucine aminopeptidase-mediated compound formation treated with (Z)-N,N''-(3-Methoxy-6-(3,4,5-trimethoxystyryl)-1,2-phenylene)bis(2-aminoacetamide) after 25 hrs using 0.12 units of enzyme by HPLC analysis; format: ADME; conditions: pig; how it was run: as §2
Leucine aminopeptidase [5] = target: T1, Leucine aminopeptidase; assay: Drug level assessed as porcine leucine aminopeptidase-mediated compound formation treated with (Z)-N,N''-(3-Methoxy-6-(3,4,5-trimethoxystyryl)-1,2-phenylene)bis(2-aminoacetamide) after 25 hrs using 3.7 units of enzyme by HPLC analysis; format: ADME; conditions: pig; how it was run: as §2
Tubulin = Tubulin (Bos taurus, UniProt Q6B856+Q862L2+Q862F3); assay: Inhibition of bovine brain tubulin polymerization preincubated for 15 mins by spectrophotometric analysis
How it was run: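 Purified bovine brain tubulin, 1.0 mg/mL (10 μM), in 0.8 M monosodium glutamate pH 6.6 with 4% DMSO and varied compound. Temperature jumped from 0 to 30 °C; turbidity at 350 nm followed for 20 min.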

COc1ccc(/C=C\c2cc(OC)c(OC)c(OC)c2)c(N)c1N
GI50 [1]: 23.5 nM | GI50 (NCI-H460): 35.9 nM | GI50 [2]: 39.1 nM | Drug metabolism (Leucine aminopeptidase [3]): metabolite_detected | Drug metabolism (Leucine aminopeptidase [4]): metabolite_detected | Drug metabolism (Leucine aminopeptidase [5]): metabolite_detected | IC50 (Tubulin): 1500 nM
